Measured values from different studies.
Lines come from different studies, so protocols differ.
Observed: cell growth or viability

CN(C)C/C=C/C(=O)Nc1cc2c(Nc3ccc(F)c(Cl)c3)ncnc2cc1O[C@H]1CCOC1
viability (KB-C2; ATP luminescence; 3 µM, 12 days, 3D culture): 67.7%

COC(=O)[C@H](C)Nc1ccnc(Nc2cccc(-c3cccnc3)c2)n1
EC50 (BJ; ATP luminescence; 72 h): > 8 µM

O=C(Nc1cncc(-c2nc3ccccc3s2)c1)c1cc([N+](=O)[O-])c(N2CCNCC2)cc1Cl
EC50 (BJ; ATP luminescence): > 15.3 µM

C[C@]12CC[C@@H]3c4ccc(O)cc4CC[C@H]3[C@@H]1CC[C@@H]2O
EC90 (OVCAR-3; ATP luminescence; 72 h): 76.1 µM

CCNc1ccnc(Nc2cccc(-c3cccnc3)c2)n1
EC50 (BJ; ATP luminescence; 72 h): > 21 µM

CC(=O)c1c(C)c2cnc(Nc3ccc(N4CCNCC4)cn3)nc2n(C2CCCC2)c1=O
GI50 (MDA-MB-157; resazurin): > 5000 nM

Oc1ccc(Nc2nc(-c3ccc(Cl)cc3)cs2)cc1
IC50 (1205Lu; MTS; 48 h): 86.3 µM

CC(C)Nc1ccnc(Nc2cccc(-c3cccnc3)c2)n1
EC50 (BJ; ATP luminescence; 72 h): > 17 µM

COc1cc(-c2ccc(-c3ccc(C(=N)N)nc3)s2)cc(OC)c1OC
GI50 (OVCAR-3; SRB): 2600 nM

Cc1cc(Cl)c(Cl)cc1NC(=O)c1ccc(N2CCNCC2)nc1
EC50 (BJ; ATP luminescence): > 24 µM

C=CC(=O)N1CCC[C@@H](n2nc(-c3ccc(Oc4ccccc4)cc3)c3c(N)ncnc32)C1
GI50 (UPN1; ATP luminescence; 72 h): 4870 nM

c1cc(Nc2nccc(NC3CCCCC3)n2)cc(-c2ncco2)c1
EC50 (BJ; ATP luminescence; 72 h): > 45 µM

CC#CC(=O)N1CC[C@@H](n2cc(-c3ccc(Oc4c(F)cccc4F)cc3)c3c(N)n[nH]c(=O)c32)C1
GI50 (UPN1; ATP luminescence; 72 h): 2210 nM

COc1ccc(-c2ccc(-c3ccc(C(=N)N)nc3)s2)cc1
GI50 (ACHN): 1840 nM
